Measured values taken from ChEMBL document CHEMBL3352060, “Synthesis and SAR study of novel tricyclic pyrazoles as potent phosphodiesterase 10A inhibitors” (Eur J Med Chem, 2014).

Experiments:
[1] = target: T1, cAMP and cAMP-inhibited cGMP 3',5'-cyclic phosphodiesterase 10A (Homo sapiens, UniProt Q9Y233); experiment: Inhibition of human PDE10A (amino acids 14 to 779) using [3H]-labelled cyclic nucleotide as substrate after 1 hr b beta counting
Summary of the method: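 PDE10A expressed in baculovirus-infected Sf9 cells (27 °C, harvested at 72 h), lysed in Tris/MgCl2/triton buffer and partially purified on Q sepharose. Reactions contained enzyme sufficient to convert 20–25% of substrate, 50 mM HEPES pH 7.6, 10 mM MgCl2, 0.02% Tween20, 0.1 mg/ml BSA, 3H-cAMP at 5 nM final and varying inhibitor levels. Signal was counted by Microbeta, activity was normalized to an uninhibited control (100%), and IC50 values were derived.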

[2] = target: cGMP-dependent 3',5'-cyclic phosphodiesterase (Homo sapiens) (UniProt O00408); experiment: Inhibition of PDE2A (unknown origin) at 10 uM
[3] = target: cGMP-inhibited 3',5'-cyclic phosphodiesterase 3A (Homo sapiens) (UniProt Q14432); experiment: Inhibition of PDE3A (unknown origin) at 10 uM
cGMP-inhibited 3',5'-cyclic phosphodiesterase 3A (Homo sapiens), sequence (Q14432 whole entry): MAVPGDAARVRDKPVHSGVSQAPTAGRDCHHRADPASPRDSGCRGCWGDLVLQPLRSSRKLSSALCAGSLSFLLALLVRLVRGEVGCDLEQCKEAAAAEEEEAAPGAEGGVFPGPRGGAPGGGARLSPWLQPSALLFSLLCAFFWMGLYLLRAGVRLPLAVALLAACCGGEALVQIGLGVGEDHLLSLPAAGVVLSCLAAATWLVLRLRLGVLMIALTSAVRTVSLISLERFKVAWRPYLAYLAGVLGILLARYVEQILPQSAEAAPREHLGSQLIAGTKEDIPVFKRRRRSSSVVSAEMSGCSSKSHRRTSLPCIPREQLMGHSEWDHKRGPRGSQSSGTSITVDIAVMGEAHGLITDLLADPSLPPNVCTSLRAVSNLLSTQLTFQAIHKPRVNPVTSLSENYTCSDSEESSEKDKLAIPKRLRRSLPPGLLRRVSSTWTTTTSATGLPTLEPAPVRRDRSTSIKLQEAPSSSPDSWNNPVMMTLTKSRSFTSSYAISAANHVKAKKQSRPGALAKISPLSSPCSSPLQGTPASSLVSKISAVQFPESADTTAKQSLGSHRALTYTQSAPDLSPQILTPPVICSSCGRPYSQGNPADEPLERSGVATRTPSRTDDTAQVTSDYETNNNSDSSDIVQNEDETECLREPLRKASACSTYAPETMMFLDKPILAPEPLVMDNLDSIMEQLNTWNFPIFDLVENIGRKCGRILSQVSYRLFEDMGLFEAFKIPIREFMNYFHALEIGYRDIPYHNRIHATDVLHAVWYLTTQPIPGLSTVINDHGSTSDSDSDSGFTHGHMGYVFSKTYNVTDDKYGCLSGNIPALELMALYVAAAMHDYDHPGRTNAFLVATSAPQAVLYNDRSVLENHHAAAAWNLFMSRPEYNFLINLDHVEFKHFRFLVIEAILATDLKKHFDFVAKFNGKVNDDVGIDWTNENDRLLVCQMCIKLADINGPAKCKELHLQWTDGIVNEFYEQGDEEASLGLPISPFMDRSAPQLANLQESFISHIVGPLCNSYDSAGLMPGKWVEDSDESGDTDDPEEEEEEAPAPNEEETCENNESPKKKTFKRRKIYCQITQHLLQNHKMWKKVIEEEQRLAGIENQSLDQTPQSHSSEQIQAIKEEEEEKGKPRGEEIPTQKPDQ

[4] = target: 3',5'-cyclic-AMP phosphodiesterase 4D (Homo sapiens) (UniProt Q08499); experiment: Inhibition of PDE4D (unknown origin) at 10 uM
3',5'-cyclic-AMP phosphodiesterase 4D (Homo sapiens), sequence (Q08499 whole entry): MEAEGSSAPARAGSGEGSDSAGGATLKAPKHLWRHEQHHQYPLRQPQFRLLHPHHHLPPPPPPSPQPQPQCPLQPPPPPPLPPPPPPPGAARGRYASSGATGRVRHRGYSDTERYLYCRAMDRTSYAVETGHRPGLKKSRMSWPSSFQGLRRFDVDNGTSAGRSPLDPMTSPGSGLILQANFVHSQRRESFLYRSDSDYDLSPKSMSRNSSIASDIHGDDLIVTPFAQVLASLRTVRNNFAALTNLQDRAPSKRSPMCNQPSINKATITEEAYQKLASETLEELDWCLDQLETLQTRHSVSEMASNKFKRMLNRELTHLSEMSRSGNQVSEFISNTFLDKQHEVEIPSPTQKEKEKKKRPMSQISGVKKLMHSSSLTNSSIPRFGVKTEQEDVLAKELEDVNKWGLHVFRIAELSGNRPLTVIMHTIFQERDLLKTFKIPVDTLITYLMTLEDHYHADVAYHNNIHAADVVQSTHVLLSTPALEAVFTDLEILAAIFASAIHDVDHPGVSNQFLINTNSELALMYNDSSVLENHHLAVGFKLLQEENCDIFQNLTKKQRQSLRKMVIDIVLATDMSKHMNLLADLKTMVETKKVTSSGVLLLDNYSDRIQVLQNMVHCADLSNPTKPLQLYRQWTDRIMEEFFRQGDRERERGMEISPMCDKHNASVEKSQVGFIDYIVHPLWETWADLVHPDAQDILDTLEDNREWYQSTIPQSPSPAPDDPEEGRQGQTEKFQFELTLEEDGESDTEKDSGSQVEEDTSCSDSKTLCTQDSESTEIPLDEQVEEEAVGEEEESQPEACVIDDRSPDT

[5] = target: cGMP-specific 3',5'-cyclic phosphodiesterase (Homo sapiens) (UniProt O76074); experiment: Inhibition of PDE5A (unknown origin) at 10 uM
[6] = target: 3',5'-cyclic-AMP phosphodiesterase 7B (Homo sapiens) (UniProt Q9NP56); experiment: Inhibition of PDE7B (unknown origin) at 10 uM
3',5'-cyclic-AMP phosphodiesterase 7B (Homo sapiens), sequence (Q9NP56 whole entry): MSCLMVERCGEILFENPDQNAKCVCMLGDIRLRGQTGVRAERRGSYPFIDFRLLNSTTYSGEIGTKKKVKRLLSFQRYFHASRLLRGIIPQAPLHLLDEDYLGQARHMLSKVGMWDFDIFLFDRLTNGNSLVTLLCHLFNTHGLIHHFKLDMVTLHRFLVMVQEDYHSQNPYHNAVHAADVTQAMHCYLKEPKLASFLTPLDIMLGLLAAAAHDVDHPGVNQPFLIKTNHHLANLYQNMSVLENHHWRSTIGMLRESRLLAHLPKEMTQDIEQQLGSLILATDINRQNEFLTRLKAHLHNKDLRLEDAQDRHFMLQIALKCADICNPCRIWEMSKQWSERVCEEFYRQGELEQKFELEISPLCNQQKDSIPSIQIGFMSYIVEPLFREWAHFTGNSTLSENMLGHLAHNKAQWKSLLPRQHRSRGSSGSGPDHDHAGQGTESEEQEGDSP

[7] = target: High affinity cAMP-specific and IBMX-insensitive 3',5'-cyclic phosphodiesterase 8A (Homo sapiens) (UniProt O60658); experiment: Inhibition of PDE8A (unknown origin) at 10 uM
High affinity cAMP-specific and IBMX-insensitive 3',5'-cyclic phosphodiesterase 8A (Homo sapiens), sequence (O60658 whole entry): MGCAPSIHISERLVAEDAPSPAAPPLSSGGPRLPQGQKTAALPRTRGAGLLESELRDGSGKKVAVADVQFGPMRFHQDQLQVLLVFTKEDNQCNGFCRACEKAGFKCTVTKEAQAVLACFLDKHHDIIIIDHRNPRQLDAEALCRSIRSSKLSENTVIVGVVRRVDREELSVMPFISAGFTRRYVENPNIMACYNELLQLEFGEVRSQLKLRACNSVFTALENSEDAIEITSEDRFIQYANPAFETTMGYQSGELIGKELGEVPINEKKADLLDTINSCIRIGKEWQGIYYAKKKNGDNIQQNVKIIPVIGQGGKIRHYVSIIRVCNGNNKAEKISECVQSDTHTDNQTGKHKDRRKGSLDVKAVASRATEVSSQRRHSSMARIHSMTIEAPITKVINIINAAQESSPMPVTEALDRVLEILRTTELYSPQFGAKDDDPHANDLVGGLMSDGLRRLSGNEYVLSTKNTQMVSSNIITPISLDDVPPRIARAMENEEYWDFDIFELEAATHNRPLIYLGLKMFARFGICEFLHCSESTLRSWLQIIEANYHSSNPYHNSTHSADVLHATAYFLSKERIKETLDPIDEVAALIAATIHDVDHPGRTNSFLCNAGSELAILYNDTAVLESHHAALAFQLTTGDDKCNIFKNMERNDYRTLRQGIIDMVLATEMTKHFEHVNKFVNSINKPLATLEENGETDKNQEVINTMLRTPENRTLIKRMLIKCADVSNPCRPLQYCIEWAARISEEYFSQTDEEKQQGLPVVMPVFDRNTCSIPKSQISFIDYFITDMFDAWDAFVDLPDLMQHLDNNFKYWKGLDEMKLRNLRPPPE

[8] = target: High affinity cGMP-specific 3',5'-cyclic phosphodiesterase 9A (Homo sapiens) (UniProt O76083); experiment: Inhibition of PDE9A (unknown origin) at 10 uM
High affinity cGMP-specific 3',5'-cyclic phosphodiesterase 9A (Homo sapiens), sequence (O76083 whole entry): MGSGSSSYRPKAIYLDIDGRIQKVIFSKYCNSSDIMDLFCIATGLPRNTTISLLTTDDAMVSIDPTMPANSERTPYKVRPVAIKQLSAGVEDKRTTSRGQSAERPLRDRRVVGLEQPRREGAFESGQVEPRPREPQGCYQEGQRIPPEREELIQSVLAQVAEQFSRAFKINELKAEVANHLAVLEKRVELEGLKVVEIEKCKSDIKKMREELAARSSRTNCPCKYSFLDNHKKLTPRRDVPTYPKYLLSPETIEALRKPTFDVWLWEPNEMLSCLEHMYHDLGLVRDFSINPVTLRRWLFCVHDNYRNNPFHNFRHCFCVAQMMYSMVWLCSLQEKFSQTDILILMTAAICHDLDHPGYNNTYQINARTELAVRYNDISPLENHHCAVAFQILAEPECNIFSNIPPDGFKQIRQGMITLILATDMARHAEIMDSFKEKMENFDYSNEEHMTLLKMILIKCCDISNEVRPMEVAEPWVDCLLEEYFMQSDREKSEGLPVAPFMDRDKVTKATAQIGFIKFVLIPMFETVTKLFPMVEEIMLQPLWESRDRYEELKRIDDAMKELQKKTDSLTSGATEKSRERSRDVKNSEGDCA

[9] = target: T1, cAMP and cAMP-inhibited cGMP 3',5'-cyclic phosphodiesterase 10A; experiment: Inhibition of PDE10A (unknown origin) at 2 uM
[10] = target: Dual 3',5'-cyclic-AMP and -GMP phosphodiesterase 11A (Homo sapiens) (UniProt Q9HCR9); experiment: Inhibition of PDE11A (unknown origin) at 10 uM
Dual 3',5'-cyclic-AMP and -GMP phosphodiesterase 11A (Homo sapiens), sequence (Q9HCR9 whole entry, looked up): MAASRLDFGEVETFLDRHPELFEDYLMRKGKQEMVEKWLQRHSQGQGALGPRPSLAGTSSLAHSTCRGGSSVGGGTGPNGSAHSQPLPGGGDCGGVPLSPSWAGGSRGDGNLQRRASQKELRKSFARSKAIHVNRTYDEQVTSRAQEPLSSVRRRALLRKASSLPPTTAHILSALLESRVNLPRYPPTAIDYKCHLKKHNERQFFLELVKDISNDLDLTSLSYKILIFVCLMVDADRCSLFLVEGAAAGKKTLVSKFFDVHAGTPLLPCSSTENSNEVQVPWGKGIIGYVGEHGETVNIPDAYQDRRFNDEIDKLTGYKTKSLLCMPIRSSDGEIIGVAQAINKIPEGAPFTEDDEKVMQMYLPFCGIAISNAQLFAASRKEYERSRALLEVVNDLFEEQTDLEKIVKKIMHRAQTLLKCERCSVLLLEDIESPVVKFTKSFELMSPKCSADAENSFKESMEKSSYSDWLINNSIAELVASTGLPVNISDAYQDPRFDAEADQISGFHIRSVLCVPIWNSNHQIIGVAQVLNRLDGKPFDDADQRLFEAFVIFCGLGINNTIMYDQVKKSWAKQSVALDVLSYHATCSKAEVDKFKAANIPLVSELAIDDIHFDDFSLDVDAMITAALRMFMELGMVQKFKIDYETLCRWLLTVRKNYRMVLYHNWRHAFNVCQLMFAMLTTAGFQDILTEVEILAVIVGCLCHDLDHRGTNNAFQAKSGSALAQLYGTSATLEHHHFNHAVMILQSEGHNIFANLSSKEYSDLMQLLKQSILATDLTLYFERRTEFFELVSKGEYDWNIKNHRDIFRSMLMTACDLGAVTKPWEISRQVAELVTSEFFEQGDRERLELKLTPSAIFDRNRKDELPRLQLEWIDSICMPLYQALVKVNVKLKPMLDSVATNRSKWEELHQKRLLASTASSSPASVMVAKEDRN

[11] = target: Dual specificity calcium/calmodulin-dependent 3',5'-cyclic nucleotide phosphodiesterase 1C (Homo sapiens) (UniProt Q14123); experiment: Inhibition of PDE1C (unknown origin) at 10 uM
[12] = target: T1, cAMP and cAMP-inhibited cGMP 3',5'-cyclic phosphodiesterase 10A; experiment: Inhibition of PDE10A (unknown origin) at 10 uM
[13] = target: Dual 3',5'-cyclic-AMP and -GMP phosphodiesterase 11A (Homo sapiens) (UniProt Q9HCR9); experiment: Inhibition of PDE11A (unknown origin) at 2 uM
MDCK = experiment: Apparent permeability across apical to basolateral side in MDCK cells expressing MDR1 (unknown origin); parameters: unit not given here; conditions: dog

| SMILES | IC50 [1] [nM] | inhibition [2] [%] | inhibition [3] [%] | inhibition [4] [%] | inhibition [5] [%] | inhibition [6] [%] | inhibition [7] [%] | inhibition [8] [%] | inhibition [9] [%] | inhibition [10] [%] | inhibition [11] [%] | inhibition [12] [%] | inhibition [13] [%] | Papp A-B (MDCK) |
| --- | --- | --- | --- | --- | --- | --- | --- | --- | --- | --- | --- | --- | --- | --- |
| CCOC(=O)c1cc2c3cccnc3cc(CCc3nc(-c4ccccc4)cn3C)n2n1 | 220 | 44 | 13 | 45 | 13 | -4 | 46 | 20 | 88 | 7 | – | – | – | – |
| CCOC(=O)c1cc2c3cccnc3cc(CCc3nc4ccccc4n3C)n2n1 | 1300 | 20 | 1 | 24 | 38 | 17 | -6 | -2 | 73 | 10 | 27 | – | – | – |
| Cc1cc2c3cnccc3cc(CCc3nc4ccccc4n3C)n2n1 | 480 | 54 | 30 | 15 | 39 | -3 | 46 | 15 | 79 | 1 | 10 | – | – | – |
| Cc1cc2c3ccccc3cc(CCc3nc4ccccc4n3C)n2n1 | 1000 | 8 | 15 | 11 | 20 | 11 | 36 | 10 | – | – | -7 | 77 | 12 | 1.1 |
| Cc1cc2c3ccccc3cc(CCc3nc(-c4ccccc4)cn3C)n2n1 | 900 | 14 | 20 | 12 | – | 13 | 17 | – | – | – | -1 | 72 | 13 | 3.1 |
| Cn1cc(-c2ccccc2)nc1CCc1cc2ncccc2c2cc(C(F)(F)F)nn12 | 190 | 13 | 28 | 44 | 33 | 41 | 31 | 8 | – | – | -3 | 101 | 25 | 3.1 |

These reach a lower IC50 [1]. Values come first.

| IC50 [1] [nM] | inhibition [2] [%] | inhibition [3] [%] | inhibition [4] [%] | inhibition [5] [%] | inhibition [6] [%] | inhibition [7] [%] | inhibition [8] [%] | inhibition [9] [%] | inhibition [10] [%] | inhibition [11] [%] | inhibition [12] [%] | inhibition [13] [%] | Papp A-B (MDCK) | SMILES |
| --- | --- | --- | --- | --- | --- | --- | --- | --- | --- | --- | --- | --- | --- | --- |
| 170 | 55 | 16 | 23 | 67 | 27 | 13 | 21 | 93 | 43 | 28 | – | – | – | Cc1cc2c3cccnc3cc(CCc3nc4ccccc4n3C)n2n1 |
| 55 | 20 | 13 | 25 | 15 | 41 | 25 | 53 | 100 | 7 | 11 | – | – | – | Cc1cc2c3cnccc3cc(CCc3nc(-c4ccccc4)cn3C)n2n1 |
| 42 | 69 | 51 | 58 | 38 | 47 | 29 | 15 | – | – | 7 | 106 | 70 | 17.8 | COCc1cc2c3cccnc3cc(CCc3nc(-c4ccccc4)cn3C)n2n1 |
| 40 | 17 | 49 | 68 | 59 | 53 | 37 | 12 | – | – | 24 | 102 | 37 | 11.7 | Cc1cc2c3ccncc3cc(CCc3nc(-c4ccccc4)cn3C)n2n1 |
| 40 | 28 | 5 | 38 | 35 | 18 | 16 | 5 | 102 | 34 | 15 | – | – | – | Cc1cc2c3cccnc3cc(CCc3nc(-c4ccccc4)cn3C)n2n1 |
